# Experimental data as given in ChEMBL document CHEMBL1649328, “Assessment of pandemic and seasonal influenza A (H1N1) virus susceptibility to neuraminidase inhibitors in three enzyme activity inhibition assays” (Antimicrob Agents Chemother, 2010).
# Key:
# Influenza A virus [1] = assay: Ratio of IC50 for influenza A (A/Hong Kong/2369/2009 (H1N1)) virus harboring neuraminidase H275Y mutant to IC50 for influenza A (A/Washington/29/2009 (H1N1)) virus expressing wild type enzyme by fetuin substrate based colorimetric assay; assay type: functional
# Influenza A virus [2] = assay: Ratio of IC50 for influenza A (A/Montana/02/2009 (H1N1)) virus harboring neuraminidase H275Y mutant to IC50 for influenza A (A/Washington/29/2009 (H1N1)) virus expressing wild type enzyme by fetuin substrate based colorimetric assay; assay type: functional
# Influenza A virus [3] = assay: Ratio of IC50 for influenza A (A/Hong Kong/2369/2009 (H1N1)) virus harboring neuraminidase H275Y mutant to IC50 for influenza A (A/Washington/29/2009 (H1N1)) virus expressing wild type enzyme by NA-star substrate based chemiluminescent assay; assay type: functional
# Influenza A virus [4] = assay: Ratio of IC50 for influenza A (A/Singapore/57/2009 (H1N1)) virus harboring neuraminidase H275Y mutant to IC50 for influenza A (A/Washington/29/2009 (H1N1)) virus expressing wild type enzyme by MUNANA substrate based fluorometric assay; assay type: functional
# Procedure, shortened: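 Fluorometric NA inhibition in MES/CaCl2 buffer, pH 6.0. Virus preincubated 30 min at 37°C with ten half-log inhibitor dilutions (0.03–1,000 nM final), then MUNANA (100 μM final) added for 30 min at 37°C. Stopped with 0.1 M glycine in 25% ethanol, pH 10.7. Read at ex 365/em 450 nm. IC50 curve-fitted, mean of ≥3 experiments. Ratio is variant IC50 over wild-type reference IC50.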
# Influenza A virus [5] = assay: Antiviral activity against influenza A (A/Washington/29/2009 (H1N1)) virus harboring neuraminidase H275Y mutant after 30 mins by NA-star substrate based chemiluminescent assay; assay type: functional, organism-based
# Procedure, shortened: (§1)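 Titrated virus in NA-Star buffer (26 mM MES, 4 mM CaCl2, pH 6.0) was preincubated with ten half-log inhibitor dilutions (0.03–1,000 nM final) for 30 min at 37°C, then with substrate for 30 min at room temperature. Accelerator solution was added and luminescence read for 0.1 s. IC50 came from a Vmax·[1−x/(K+x)] fit, mean of ≥3 experiments.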
# Influenza A virus [6] = assay: Antiviral activity against influenza A (A/Singapore/57/2009 (H1N1)) virus harboring neuraminidase H275Y mutant after 30 mins by NA-star substrate based chemiluminescent assay; assay type: functional, organism-based; procedure, shortened: as §1
# Influenza A virus [7] = assay: Ratio of IC50 for influenza A (A/Singapore/57/2009 (H1N1)) virus harboring neuraminidase H275Y mutant to IC50 for influenza A (A/Washington/29/2009 (H1N1)) virus expressing wild type enzyme by NA-star substrate based chemiluminescent assay; assay type: functional
# Procedure, shortened: (§2)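 Chemiluminescent NA inhibition in MES 26 mM/CaCl2 4 mM buffer, pH 6.0. […] Luminescence read for 0.1 s. IC50 from the fit y = Vmax·{1 − [x/(K + x)]}, mean of ≥3 experiments. Ratio is the H275Y variant IC50 over the pandemic wild-type reference IC50.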
# Influenza A virus [8] = assay: Ratio of IC50 for influenza A (A/North Carolina/02/2009 (H1N1)) virus harboring neuraminidase H275Y mutant to IC50 for influenza A (A/Washington/10/2008 (H1N1)) virus expressing wild type enzyme expressing wild type enzyme by NA-star substrate based chemiluminescent assay; assay type: functional
# Influenza A virus [9] = assay: Ratio of IC50 for influenza A (A/North Carolina/01/2009 (H1N1)) virus harboring neuraminidase H275Y mutant to IC50 for influenza A (A/Washington/29/2009 (H1N1)) virus expressing wild type enzyme by MUNANA substrate based fluorometric assay; assay type: functional
# Influenza A virus [10] = assay: Ratio of IC50 for influenza A (A/Osaka/180/2009 (H1N1)) virus harboring neuraminidase H275Y mutant to IC50 for influenza A (A/Washington/29/2009 (H1N1)) virus expressing wild type enzyme by NA-star substrate based chemiluminescent assay; assay type: functional
# Influenza A virus [11] = assay: Ratio of IC50 for influenza A (A/North Carolina/02/2009 (H1N1)) virus harboring neuraminidase H275Y mutant to IC50 for influenza A (A/Washington/10/2008 (H1N1)) virus expressing wild type enzyme by fetuin substrate based colorimetric assay; assay type: functional
# Influenza A virus [12] = assay: Ratio of IC50 for influenza A (A/Singapore/91/2009 (H1N1)) virus harboring neuraminidase H275Y mutant to IC50 for influenza A (A/Washington/29/2009 (H1N1)) virus expressing wild type enzyme by NA-star substrate based chemiluminescent assay; assay type: functional; procedure, shortened: as §2
# Influenza A virus [13] = assay: Ratio of IC50 for influenza A (A/Singapore/91/2009 (H1N1)) virus harboring neuraminidase H275Y mutant to IC50 for influenza A (A/Washington/29/2009 (H1N1)) virus expressing wild type enzyme by fetuin substrate based colorimetric assay; assay type: functional
# Procedure, shortened: (§3)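 Colorimetric NA inhibition using a virus dilution that gave 0.4–0.8 OD549. Virus preincubated 1 h at 37°C with half-log inhibitor dilutions (0.03–1,000 nM final) in MES/CaCl2 pH 6.0 buffer. Fetuin (5.5 mg/ml final) then added for 18 h at 37°C. Released sialic acid detected by periodate oxidation and thiobarbituric acid, butanol extraction, read at 549 nm. IC50 curve-fitted, ≥2 experiments. Ratio is variant IC50 over wild-type reference IC50.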
# Influenza A virus [14] = assay: Ratio of IC50 for influenza A (A/New York/18/2009 (H1N1)) virus harboring neuraminidase H275Y mutant to IC50 for influenza A (A/Washington/10/2008 (H1N1)) virus expressing wild type enzyme by NA-star substrate based chemiluminescent assay; assay type: functional
# Influenza A virus [15] = assay: Ratio of IC50 for influenza A (A/Osaka/180/2009 (H1N1)) virus harboring neuraminidase H275Y mutant to IC50 for influenza A (A/Washington/29/2009 (H1N1)) virus expressing wild type enzyme by fetuin substrate based colorimetric assay; assay type: functional; procedure, shortened: as §3
# Influenza A virus [16] = assay: Ratio of IC50 for influenza A (A/North Carolina/01/2009 (H1N1)) virus harboring neuraminidase H275Y mutant to IC50 for influenza A (A/Washington/29/2009 (H1N1)) virus expressing wild type enzyme by NA-star substrate based chemiluminescent assay; assay type: functional
# Influenza A virus [17] = assay: Ratio of IC50 for influenza A (A/Osaka/180/2009 (H1N1)) virus harboring neuraminidase H275Y mutant to IC50 for influenza A (A/Washington/29/2009 (H1N1)) virus expressing wild type enzyme by MUNANA substrate based fluorometric assay; assay type: functional
# Influenza A virus [18] = assay: Ratio of IC50 for influenza A (A/Washington/29/2009 (H1N1)) virus harboring neuraminidase H275Y mutant to IC50 for influenza A (A/Washington/29/2009 (H1N1)) virus expressing wild type enzyme by fetuin substrate based colorimetric assay; assay type: functional; procedure, shortened: as §3
# Influenza A virus [19] = assay: Antiviral activity against influenza A (A/North Carolina/01/2009 (H1N1)) virus harboring neuraminidase H275Y mutant after 30 mins by MUNANA substrate based fluorometric assay; assay type: functional, organism-based
# Procedure, shortened: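 Fluorometric NA inhibition with MUNANA (100 μM final). Titrated virus in NA-Star buffer (26 mM MES, 4 mM CaCl2, pH 6.0) was preincubated with ten half-log inhibitor dilutions (0.03–1,000 nM final) for 30 min at 37°C, then with substrate for 30 min at 37°C. The reaction was stopped with 0.1 M glycine in 25% ethanol, pH 10.7, and 4-methylumbelliferone was read at ex 365/em 450 nm. IC50 came from a Vmax·[1−x/(K+x)] fit, mean of ≥3 experiments.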
SMILES,Ratio IC50 (Influenza A virus [1]),Ratio IC50 (Influenza A virus [2]),Ratio IC50 (Influenza A virus [3]),Ratio IC50 (Influenza A virus [4]),IC50 (Influenza A virus [5]),IC50 (Influenza A virus [6]),Ratio IC50 (Influenza A virus [7]),Ratio IC50 (Influenza A virus [8]),Ratio IC50 (Influenza A virus [9]),Ratio IC50 (Influenza A virus [10]),Ratio IC50 (Influenza A virus [11]),Ratio IC50 (Influenza A virus [12]),Ratio IC50 (Influenza A virus [13]),Ratio IC50 (Influenza A virus [14]),Ratio IC50 (Influenza A virus [15]),Ratio IC50 (Influenza A virus [16]),Ratio IC50 (Influenza A virus [17]),Ratio IC50 (Influenza A virus [18]),IC50 (Influenza A virus [19])
C/C=C\[C@@H]1C[C@H](C(=O)O)N[C@H]1[C@@H](NC(C)=O)[C@](C)(CCC)OC,3,2,3,3,1.62 nM,1.06 nM,3,1,4,3,1,1,1,1,3,5,5,2,1.93 nM
CCC(CC)[C@H](NC(C)=O)[C@@H]1[C@H](O)[C@@H](C(=O)O)C[C@H]1NC(=N)N [PERAMIVIR ANHYDROUS],330,111,66,609,12.5 nM,11.8 nM,84,1,831,93,1,1,1,1,398,125,488,332,150 nM
